Measured values taken from ChEMBL document CHEMBL4229530, “5-Adamantan thiadiazole-based thiazolidinones as antimicrobial agents. Design, synthesis, molecular docking and evaluation” (2018).
Converted amounts (≈) assume the structure as drawn.

What was measured:
[1] = system: Talaromyces funiculosus; assay: Antifungal activity against Penicillium funiculosum ATCC 36839 after 72 hrs by serial dilution assay; format: functional; details: ATCC 36839, 72 h
Outline: (§1)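 Modified microdilution: fungal spores washed off malt agar with sterile 0.85% saline plus 0.1% Tween 80, adjusted to about 1.0×10^5 per 100 µL well. Compounds in 5% DMSO (0.001-1.0 mg/ml) in malt broth; 72 h at 28°C on rotary shaker (160 rpm). MIC is lowest concentration without visible growth under binocular microscope. Bifonazole and ketoconazole controls (1-3500 µg/mL); three independent experiments in duplicate.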

[2] = system: Aspergillus versicolor; assay: Antifungal activity against Aspergillus versicolor ATCC 11730 after 72 hrs by serial dilution assay; format: functional; details: ATCC 11730, 72 h; outline: as §1
[3] = system: Pseudomonas aeruginosa; assay: Antibacterial activity against drug-resistant Pseudomonas aeruginosa after 24 hrs by INT dye based microdilution assay; format: functional
Outline: (§2)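 Broth microdilution in tryptic soy broth. Overnight culture adjusted to 1×10^5 CFU/mL, giving 1.0×10^4 CFU per well. Compounds dissolved in 5% DMSO and tested at 0.001-1.0 mg/ml. Plates incubated 24 h at 37°C. INT (0.2 mg/mL) then added, with 30 min at 37°C. Duplicate, repeated three times.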

[4] = system: Escherichia coli; assay: Antibacterial activity against Escherichia coli ATCC 35210 after 24 hrs by INT dye based microdilution assay; format: functional; details: ATCC 35210, 24 h
Outline: (§3)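 Broth microdilution in tryptic soy broth: overnight bacterial culture adjusted to 1×10^5 CFU/mL, 1.0×10^4 CFU per well; compounds dissolved in 5% DMSO, tested at 0.001-1.0 mg/ml; 24 h at 37°C. Streptomycin and ampicillin as positive controls, 5% DMSO as negative control; duplicate, repeated three times.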

[5] = system: Aspergillus niger; assay: Antifungal activity against Aspergillus niger ATCC 6275 after 72 hrs by serial dilution assay; format: functional; details: ATCC 6275, 72 h; outline: as §1
[6] = system: Penicillium ochrochloron; assay: Antifungal activity against Penicillium ochrochloron ATCC 9112 after 72 hrs by serial dilution assay; format: functional; details: ATCC 9112, 72 h; outline: as §1
[7] = system: Staphylococcus aureus; assay: Antibacterial activity against methicillin-resistant Staphylococcus aureus after 24 hrs by INT dye based microdilution assay; format: functional; outline: as §2
[8] = system: Aspergillus fumigatus; assay: Antifungal activity against Aspergillus fumigatus isolate 1022 after 72 hrs by serial dilution assay; format: functional; details: isolate 1022, 72 h; outline: as §1
[9] = system: Listeria monocytogenes; assay: Antibacterial activity against Listeria monocytogenes NCTC 7973 after 24 hrs by INT dye based microdilution assay; format: functional; details: NCTC 7973, 24 h; outline: as §3
[10] = system: Staphylococcus aureus; assay: Antibacterial activity against Staphylococcus aureus ATCC 6538 after 24 hrs by INT dye based microdilution assay; format: functional; details: ATCC 6538, 24 h; outline: as §3
[11] = system: Bacillus cereus; assay: Antibacterial activity against Bacillus cereus after 24 hrs by INT dye based microdilution assay; format: functional; outline: as §3
[12] = system: Penicillium verrucosum; assay: Antifungal activity against Penicillium cyclopium var verucosum after 72 hrs by serial dilution assay; format: functional; outline: as §1
[13] = system: Micrococcus flavus; assay: Antibacterial activity against Micrococcus flavus ATCC 10240 after 24 hrs by INT dye based microdilution assay; format: functional; details: ATCC 10240, 24 h; outline: as §3
[14] = system: Pseudomonas aeruginosa; assay: Antibacterial activity against Pseudomonas aeruginosa ATCC 27853 after 24 hrs by INT dye based microdilution assay; format: functional; details: ATCC 27853, 24 h; outline: as §3
[15] = system: Escherichia coli; assay: Antibacterial activity against drug-resistant Escherichia coli after 24 hrs by INT dye based microdilution assay; format: functional; outline: as §2
[16] = system: Salmonella typhimurium; assay: Antibacterial activity against Salmonella typhimurium ATCC 13311 after 24 hrs by INT dye based microdilution assay; format: functional, Salmonella enterica subsp. enterica serovar Typhimurium; details: Salmonella enterica, ATCC 13311, 24 h; outline: as §3
[17] = system: Trichoderma viride; assay: Antifungal activity against Trichoderma viride IAM 5061 after 72 hrs by serial dilution assay; format: functional; details: IAM 5061, 72 h; outline: as §1
[18] = system: Enterobacter cloacae; assay: Antibacterial activity against Enterobacter cloacae after 24 hrs by INT dye based microdilution assay; format: functional; outline: as §3
[19] = system: Aspergillus ochraceus; assay: Antifungal activity against Aspergillus ochraceus ATCC 12066 after 72 hrs by serial dilution assay; format: functional; details: ATCC 12066, 72 h; outline: as §1

Structure (SMILES) | MIC [1] [µM] | MIC [2] [µM] | MIC [3] [µM] | MIC [4] [µM] | MIC [5] [µM] | MIC [6] [µM] | MIC [7] [µM] | MIC [8] [µM] | MIC [9] [µM] | MIC [10] [µM] | MIC [11] [µM] | MIC [12] [µM] | MIC [13] [µM] | MIC [14] [µM] | MIC [15] [µM] | MIC [16] [µM] | MIC [17] [µM] | MIC [18] [µM] | MIC [19] [µM]
Cc1ccc(/C=C2/S/C(=N/c3nnc(C45CC6CC(CC(C6)C4)C5)s3)NC2=O)cc1 | 183 (≈ 79.9 µg/mL) | 183 (≈ 79.9 µg/mL) | 115 (≈ 50.1 µg/mL) | 0.115 (≈ 0.05 µg/mL) | 183 (≈ 79.9 µg/mL) | 183 (≈ 79.9 µg/mL) | 0.115 (≈ 0.0501 µg/mL) | 367 (≈ 160 µg/mL) | 59.3 (≈ 25.9 µg/mL) | 0.115 (≈ 0.05 µg/mL) | 115 (≈ 50 µg/mL) | 0.183 (≈ 0.0801 µg/mL) | 115 (≈ 50 µg/mL) | 115 (≈ 50 µg/mL) | 0.115 (≈ 0.0501 µg/mL) | 59.3 (≈ 25.9 µg/mL) | 367 (≈ 160 µg/mL) | 115 (≈ 50 µg/mL) | 183 (≈ 79.9 µg/mL)
O=C1N/C(=N\c2nnc(C34CC5CC(CC(C5)C3)C4)s2)S/C1=C/c1ccc(Cl)cc1Cl | 163 (≈ 80.1 µg/mL) | 163 (≈ 80.1 µg/mL) | 163 (≈ 80 µg/mL) | 0.163 (≈ 0.0801 µg/mL) | 81.4 (≈ 40 µg/mL) | 163 (≈ 80.1 µg/mL) | 0.0814 (≈ 0.04 µg/mL) | 81.4 (≈ 40 µg/mL) | 163 (≈ 80.1 µg/mL) | 0.0203 (≈ 0.00998 µg/mL) | 163 (≈ 80.1 µg/mL) | 0.0814 (≈ 0.04 µg/mL) | 163 (≈ 80.1 µg/mL) | 163 (≈ 80.1 µg/mL) | 0.0203 (≈ 0.00998 µg/mL) | 81.5 (≈ 40.1 µg/mL) | 81.4 (≈ 40 µg/mL) | 163 (≈ 80.1 µg/mL) | 81.4 (≈ 40 µg/mL)
COc1ccc(/C=C2/S/C(=N/c3nnc(C45CC6CC(CC(C6)C4)C5)s3)NC2=O)cc1 | 99.8 (≈ 45.2 µg/mL) | 99.8 (≈ 45.2 µg/mL) | 111 (≈ 50.1 µg/mL) | 0.0995 (≈ 0.045 µg/mL) | 179 (≈ 81 µg/mL) | 99.8 (≈ 45.2 µg/mL) | 0.111 (≈ 0.0501 µg/mL) | 99.8 (≈ 45.2 µg/mL) | 44.8 (≈ 20.3 µg/mL) | 0.0448 (≈ 0.0203 µg/mL) | 99.5 (≈ 45 µg/mL) | 0.0998 (≈ 0.0452 µg/mL) | 99.5 (≈ 45 µg/mL) | 99.5 (≈ 45 µg/mL) | 0.0553 (≈ 0.025 µg/mL) | 44.8 (≈ 20.3 µg/mL) | 179 (≈ 81 µg/mL) | 99.5 (≈ 45 µg/mL) | 99.8 (≈ 45.2 µg/mL)
CN(C)c1ccc(/C=C2/S/C(=N/c3nnc(C45CC6CC(CC(C6)C4)C5)s3)NC2=O)cc1 | 150 (≈ 69.8 µg/mL) | 150 (≈ 69.8 µg/mL) | 150 (≈ 70.1 µg/mL) | 0.139 (≈ 0.0648 µg/mL) | 150 (≈ 69.8 µg/mL) | 150 (≈ 69.8 µg/mL) | 0.15 (≈ 0.0701 µg/mL) | 301 (≈ 140 µg/mL) | 69.5 (≈ 32.4 µg/mL) | 0.139 (≈ 0.0648 µg/mL) | 139 (≈ 64.8 µg/mL) | 0.301 (≈ 0.14 µg/mL) | 139 (≈ 64.8 µg/mL) | 69.5 (≈ 32.4 µg/mL) | 0.0751 (≈ 0.035 µg/mL) | 69.5 (≈ 32.4 µg/mL) | 301 (≈ 140 µg/mL) | 139 (≈ 64.8 µg/mL) | 150 (≈ 69.8 µg/mL)
O=C1N/C(=N\c2nnc(C34CC5CC(CC(C5)C3)C4)s2)S/C1=C/c1ccc([N+](=O)[O-])cc1 | 12.3 (≈ 5.75 µg/mL) | 8 (≈ 3.74 µg/mL) | 8 (≈ 3.74 µg/mL) | 0.022 (≈ 0.0103 µg/mL) | 16.5 (≈ 7.72 µg/mL) | 8 (≈ 3.74 µg/mL) | 0.008 (≈ 0.00374 µg/mL) | 8 (≈ 3.74 µg/mL) | 33 (≈ 15.4 µg/mL) | 0.0165 (≈ 0.00772 µg/mL) | 16.5 (≈ 7.72 µg/mL) | 0.0165 (≈ 0.00772 µg/mL) | 22 (≈ 10.3 µg/mL) | 22 (≈ 10.3 µg/mL) | 0.006 (≈ 0.00281 µg/mL) | 16.5 (≈ 7.72 µg/mL) | 6 (≈ 2.81 µg/mL) | 18 (≈ 8.42 µg/mL) | 12.3 (≈ 5.75 µg/mL)
O=C1N/C(=N\c2nnc(C34CC5CC(CC(C5)C3)C4)s2)S/C1=C/c1ccccc1 | 47.5 (≈ 20.1 µg/mL) | 95 (≈ 40.1 µg/mL) | 47.3 (≈ 20 µg/mL) | 0.0947 (≈ 0.04 µg/mL) | 95 (≈ 40.1 µg/mL) | 47.5 (≈ 20.1 µg/mL) | 0.0473 (≈ 0.02 µg/mL) | 47.5 (≈ 20.1 µg/mL) | 94.7 (≈ 40 µg/mL) | 0.0473 (≈ 0.02 µg/mL) | 94.7 (≈ 40 µg/mL) | 0.095 (≈ 0.0401 µg/mL) | 94.7 (≈ 40 µg/mL) | 94.7 (≈ 40 µg/mL) | 0.0236 (≈ 0.00997 µg/mL) | 23.6 (≈ 9.97 µg/mL) | 47.5 (≈ 20.1 µg/mL) | 94.7 (≈ 40 µg/mL) | 47.5 (≈ 20.1 µg/mL)
O=C1N/C(=N\c2nnc(C34CC5CC(CC(C5)C3)C4)s2)S/C1=C/c1c(Cl)cccc1Cl | 61 (≈ 30 µg/mL) | 61 (≈ 30 µg/mL) | 61.1 (≈ 30 µg/mL) | 0.0407 (≈ 0.02 µg/mL) | 61 (≈ 30 µg/mL) | 61 (≈ 30 µg/mL) | 0.0611 (≈ 0.03 µg/mL) | 61 (≈ 30 µg/mL) | 21.4 (≈ 10.5 µg/mL) | 0.0407 (≈ 0.02 µg/mL) | 40.7 (≈ 20 µg/mL) | 0.122 (≈ 0.06 µg/mL) | 40.7 (≈ 20 µg/mL) | 40.7 (≈ 20 µg/mL) | 0.0305 (≈ 0.015 µg/mL) | 40.7 (≈ 20 µg/mL) | 122 (≈ 60 µg/mL) | 21.4 (≈ 10.5 µg/mL) | 92 (≈ 45.2 µg/mL)
